The source made the active and inactive calls. The rule behind the calls is not given here.
Key:
[1] = system: HuT78; assay: Phototoxicity against human HUT78 cells assessed as reduction in cell viability preincubated for 1 hr in dark before exposure to 1 J/cm2 irradiation after 48 hrs by MTT assay; format: functional, cell-based
Outline: (§1)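 HUT-78 cells in RPMI 1640 with 10% FBS, 1% HEPES and 1% penicillin-streptomycin were plated at 7.5×10^4 per well and grown 24 h. Dye was added to final 5×10^-8 to 5×10^-7 M, then 1 h in the dark. Plates were kept dark or irradiated with a 633 ± 2 nm dye laser at ~3.2 mW cm^-2 to 0.5, 1.0 or 2.0 J cm^-2. Medium was replaced, 48 h at 37 °C, then MTT read at 570 nm. Triplicate runs; EC50/LD50 by sigmoidal variable-slope fit.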

[2] = Dark toxicity against human HUT78 cells assessed as reduction in cell viability preincubated for 1 hr in dark after 48 hrs by MTT assay; format: cell-based; settings: read-out: LD50; outline: as §1
[3] = Drug extrusion in human CD3 positive cells assessed as change in mean fluorescence intensity at 5 x 10^-8 M preincubated for 20 mins followed by growth in photosensitizer-free media for 30 mins by flow cytometric analysis relative to control; format: cell-based; settings: 0.5 h, 0.05 µM
[4] = Drug extrusion in human CD4 positive cells assessed as change in mean fluorescence intensity at 5 x 10^-8 M preincubated for 20 mins followed by growth in photosensitizer-free media for 30 mins by flow cytometric analysis relative to control; format: cell-based; settings: 0.5 h, 0.05 µM
[5] = Drug extrusion in human CD8 positive cells assessed as change in mean fluorescence intensity at 5 x 10^-8 M preincubated for 20 mins followed by growth in photosensitizer-free media for 30 mins by flow cytometric analysis relative to control; format: cell-based; settings: 0.5 h, 0.05 µM
[6] = Drug extrusion in SEB-stimulated human CD25 positive cells assessed as change in mean fluorescence intensity at 5 x 10^-8 M preincubated for 20 mins followed by growth in photosensitizer-free media for 30 mins by flow cytometric analysis relative to control; settings: 0.5 h, 0.05 µM
[7] = Drug extrusion in SEB-stimulated human CD25 negative cells assessed as change in mean fluorescence intensity at 5 x 10^-8 M preincubated for 20 mins followed by growth in photosensitizer-free media for 30 mins by flow cytometric analysis relative to control; settings: 0.5 h, 0.05 µM
[8] = Drug uptake in SEB-stimulated human CD25 positive cells assessed as mean fluorescence intensity at 5 x 10^-8 M preincubated for 20 mins followed by growth in photosensitizer-free media for 30 mins by flow cytometric analysis relative to control; settings: 0.5 h, 0.05 µM
[9] = Drug uptake in SEB-stimulated human CD25 negative cells assessed as mean fluorescence intensity at 5 x 10^-8 M preincubated for 20 mins followed by growth in photosensitizer-free media for 30 mins by flow cytometric analysis relative to control; settings: 0.5 h, 0.05 µM
[10] = system: HuT78; assay: (§2) Phototoxicity in GFP expressing human HUT78 cells co-cultured with human PBMC cells assessed as cell survival at 7.5 x 10^-8 M preincubated 20 mins in photosensitizer media followed by growth in photosensitizer-free media for 30 mins measured 18 hrs after exposure to 5 J/cm2 irradiation by FACS analysis; format: functional; settings: HuT78, light or radiation study, read-out: Survival
Outline: (§3)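 Non-stimulated PBMCs from healthy donors (Ficoll-separated) were mixed 5:1 with GFP-transfected, sorted (>98%) HUT-78 cells. Cells took up 7.5×10^-8 M photosensitizer for 20 min, then spent 30 min in dye-free medium. They were exposed to 5 J cm^-2 light (600 nm LED) with rotation at 180 rpm. Survival was gated by FACS (GFP, CD3, CD4, CD8) 18 h later versus non-irradiated controls. Triplicate; mean ± SEM.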

[11] = as §2, with “Phototoxicity human CD3 positive cells co-cultured with” for “Phototoxicity in”, “HUT78” for “HUT78 cells co-cultured with human PBMC”; format: cell-based; settings: read-out: Survival; outline: as §3
[12] = as §2, with “Phototoxicity human CD4 positive cells co-cultured with” for “Phototoxicity in”, “HUT78” for “HUT78 cells co-cultured with human PBMC”; format: cell-based; settings: read-out: Survival; outline: as §3
[13] = as §2, with “Phototoxicity human CD8 positive cells co-cultured with” for “Phototoxicity in”, “HUT78” for “HUT78 cells co-cultured with human PBMC”; format: cell-based; settings: read-out: Survival; outline: as §3
[14] = system: HuT78; assay: Phototoxicity against human HUT78 cells assessed as reduction in cell viability preincubated for 1 hr in dark at 5 x 10^-8M before exposure to 0.5 to 2 J/cm2 irradiation after 48 hrs by MTT assay; format: functional, cell-based; outline: as §1
[15] = system: HuT78; assay: Drug uptake in GFP expressing human HUT78 cells co-cultured with non-stimulated human PBMC cells assessed as change in mean fluorescence intensity at 7.5 x 10^-8 M after 20 mins followed by growth in photosensitizer-free media for 30 mins by flow cytometric analysis relative to control; format: cell-based; settings: hut78, 0.5 h, 0.075 µM
[16] = Drug extrusion in SEB-stimulated human CD25 positive cells assessed as mean fluorescence intensity at 5 x 10^-8 M preincubated for 20 mins followed by growth in photosensitizer-free media for 30 mins by flow cytometric analysis relative to control; settings: 0.5 h, 0.05 µM
[17] = Drug extrusion in SEB-stimulated human CD25 negative cells assessed as mean fluorescence intensity at 5 x 10^-8 M preincubated for 20 mins followed by growth in photosensitizer-free media for 30 mins by flow cytometric analysis relative to control; settings: 0.5 h, 0.05 µM
[18] = system: ABCB1; assay: Permeability from apical to basolateral side in dog MDCK2-MDR1 cells expressing ABCB1 at 5 uM after 30 mins in presence of compound 15 by LC-MS/MS analysis; format: ADME, cell-based, Canis lupus familiaris, MDCK-II; settings: MDCK-MDR1, with compound 15 (concentration not stated), read-out: permeability
Outline: (§4)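 MDR1-transfected MDCKII cells (passage 16–42) were seeded at 50,000 cells cm^-2 on Transwell filters and used on day 6. Monolayers were rinsed in DPBS with 10^-2 M HEPES, pH 7.4, at 37 °C. They were preincubated 30 min in 4.3 mg/mL BSA/DPBSH with or without 5×10^-6 M P-gp inhibitor. 5 μM dye was added apically or basolaterally and samples taken after 1 h at 37 °C with nutation. Quantitation was by LC-MS/MS; P_passive is the mean of P_AB and P_BA under full inhibition. Mean ± SD.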

[19] = system: ABCB1; assay: Permeability from apical to basolateral side in dog MDCK2-MDR1 cells expressing ABCB1 at 5 uM after 30 mins in absence of compound 15 by LC-MS/MS analysis; format: ADME, cell-based, Canis lupus familiaris, MDCK-II; settings: MDCK-MDR1, read-out: permeability; outline: as §4
[20] = system: ABCB1; assay: Permeability from basolateral to apical side in dog MDCK2-MDR1 cells expressing ABCB1 at 5 uM after 30 mins in presence of compound 15 by LC-MS/MS analysis; format: ADME, cell-based, Canis lupus familiaris, MDCK-II; settings: MDCK-MDR1, with compound 15 (concentration not stated), read-out: permeability; outline: as §4
[21] = system: ABCB1; assay: Permeability from basolateral to apical side in dog MDCK2-MDR1 cells expressing ABCB1 at 5 uM after 30 mins in absence of compound 15 by LC-MS/MS analysis; format: ADME, cell-based, Canis lupus familiaris, MDCK-II; settings: MDCK-MDR1, read-out: permeability; outline: as §4
[22] = system: ABCB1; assay: Passive permeability in dog MDCK2-MDR1 cells expressing ABCB1 at 5 uM after 30 mins in presence of compound 15 by LC-MS/MS analysis; format: ADME, cell-based, Canis lupus familiaris, MDCK-II; settings: MDCK-MDR1, with compound 15 (concentration not stated), read-out: permeability; outline: as §4
[23] = Drug uptake in human HUT78 cell mitochondria by MTG-based bright field microscopic analysis; format: ADME
Outline: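 HUT-78 cells (5×10^5 in 0.5 mL medium) were incubated 15 min with 2×10^-7 M dye together with 5×10^-7 M MitoTracker Green. They were centrifuged and analysed by ImageStream imaging flow cytometry, with MTG excited at 488 nm (480–560 nm channel) and dye excited at 561 nm (642–745 nm channel). Colocalisation was given as the bright detail similarity score, mean ± SD over cells.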

[24] = system: HuT78; settings: human, hut78, 0.5 h, 0.075 µM
[25] = system: HuT78; settings: human, hut78, 0.5 h, 0.075 µM; remark: listed apart in the source

**Q.** For `O=C(c1ccc(C2=c3cc4c5c(c3[Se]c3c2cc2c6c3CCCN6CCC2)CCC[N+]=5CCC4)s1)N1CCCCC1.[Cl-]`, which Activity [1] is on record?
**A.** Dose-dependent effect

**Q.** And the EC50 ([1]; HuT78, light or radiation study)?
**A.** 70 nM

**Q.** What about the CC50 at 48 h [2] of the same compound?
**A.** 730 nM

**Q.** What about the Activity [3] of the same compound?
**A.** 54.6%

**Q.** And the Activity [4]?
**A.** 59.1%

**Q.** What about the Activity [5] of the same compound?
**A.** 69%

**Q.** And the Activity [6]?
**A.** 39.9%

**Q.** What about the Activity [7] of the same compound?
**A.** 59.8%

**Q.** What about the Flu intensity [8] of the same compound?
**A.** 7510 a.u.

**Q.** And the Flu intensity [9]?
**A.** 1450 a.u.

**Q.** What about the viability at 0.075 µM [10] of the same compound?
**A.** 3.9%

**Q.** And the viability at 18 h, 0.075 µM [11]?
**A.** 62.1%

**Q.** What about the viability at 18 h, 0.075 µM [12] of the same compound?
**A.** 63.3%

**Q.** And the viability at 18 h, 0.075 µM [13]?
**A.** 78%

**Q.** And the Activity [14]?
**A.** Active

**Q.** And the Activity [15]?
**A.** 55.7%

**Q.** And the Flu intensity [16]?
**A.** 4500 a.u.

**Q.** What about the Flu intensity [17] of the same compound?
**A.** 580 a.u.

**Q.** What about the Papp A→B at 0.5 h, 5 µM [18] of the same compound?
**A.** 0.024 ×10⁻⁶ cm/s

**Q.** What about the Papp A→B at 0.5 h, 5 µM [19] of the same compound?
**A.** 0.21 ×10⁻⁶ cm/s

**Q.** What about the Papp B→A at 0.5 h, 5 µM [20] of the same compound?
**A.** 0.48 ×10⁻⁶ cm/s

**Q.** What about the Papp B→A at 0.5 h, 5 µM [21] of the same compound?
**A.** 7.8 ×10⁻⁶ cm/s

**Q.** What about the Papp at 0.5 h, 5 µM [22] of the same compound?
**A.** 0.2 ×10⁻⁶ cm/s

**Q.** And the Drug uptake [23]?
**A.** Active

**Q.** What about the Flu intensity [24] of the same compound?
**A.** 6800 a.u.

**Q.** What about the Flu intensity [25] of the same compound?
**A.** 4500 a.u.

— ChEMBL document CHEMBL3826914, “Selective photodepletion of malignant T cells in extracorporeal photopheresis with selenorhodamine photosensitizers” (Bioorg Med Chem, 2016)
